Measured values taken from ChEMBL document CHEMBL4732116, “Discovery of novel CA-4 analogs as dual inhibitors of tubulin polymerization and PD-1/PD-L1 interaction for cancer treatment” (Eur J Med Chem, 2021).
pIC50: −log10 of the molar value. Activity calls are given as the source filed them. The rule behind the calls is not given here.

Tests used:
HeLa = test: Antiproliferative activity against human HeLa cells assessed as reduction in cell viability measured after 48 hrs by CCK8 assay; type: functional, cell-based
Procedure, shortened: (§1)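 Cells pre-incubated 24 h at 37 °C, 5% CO2, then exposed to compounds over a concentration range in medium with 0.1% DMSO for a further 48 h at 37 °C. CCK-8 read-out as absorbance at 450 nm. IC50 taken from dose-response curves. Three independent experiments.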

HEK293 = test: Cytotoxicity against HEK293 cells assessed as reduction in cell viability measured after 48 hrs by CCK8 assay; type: cell-based; settings: Homo sapiens, HEK293, 48 h; procedure, shortened: as §1
MC-38 = test: Antiproliferative activity against mouse MC38 cells assessed as reduction in cell viability measured after 48 hrs by CCK8 assay; type: functional, cell-based; settings: MC-38, 48 h; procedure, shortened: as §1
[1] = Antiproliferative activity against human A549/PTX cells assessed as reduction in cell viability measured after 48 hrs by CCK8 assay; type: functional, cell-based; settings: A549/Taxol; procedure, shortened: as §1
HepG2 = test: Antiproliferative activity against human HepG2 cells assessed as reduction in cell viability measured after 48 hrs by CCK8 assay; type: functional, cell-based; settings: HepG2, 48 h; procedure, shortened: as §1
NCM460 = test: Cytotoxicity against human NCM460 cells assessed as reduction in cell viability measured after 48 hrs by CCK8 assay; type: cell-based; settings: NCM460, 48 h; procedure, shortened: as §1
B16-F10 = test: Antiproliferative activity against mouse B16-F10 cells assessed as reduction in cell viability measured after 48 hrs by CCK8 assay; type: functional, cell-based; settings: B16-F10, 48 h; procedure, shortened: as §1
[2] = molecular target: Programmed cell death protein 1/Programmed cell death 1 ligand 1 (Homo sapiens, UniProt Q9NZQ7); test: Inhibition of PD1/PDL1 (unknown origin) protein-protein interaction measured after 15 mins by HTRF assay; type: protein-complex assay
[3] = (§2) Inhibition of pig brain tubulin polymerization by spectrophotometric method; type: tissue-based, Sus scrofa
Procedure, shortened: (§3)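 Pig brain tubulin (three assembly/disassembly cycles, phosphocellulose P11 purification) mixed with compound at various concentrations in PEM buffer (100 mM PIPES, 1 mM MgCl2, 1 mM EGTA) with 1 mM GTP, 5% glycerol; polymerization read at 340 nm, 37 °C; plateau absorbance used.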

Sus scrofa = organism: Sus scrofa; test: as §2; type: tissue-based; procedure, shortened: as §3
Tubulin (Homo sapiens) = Tubulin (Homo sapiens) (UniProt P68371+Q9H4B7+P0DPH7+P68366+Q13509+Q71U36+P04350+Q3ZCM7+P07437+P68363+Q9BQE3+Q6PEY2+Q13885+Q9BVA1+Q9BUF5); test: Disruption of microtubule network in human HepG2 cells at 5 uM measured after 24 hrs by immunofluorescence assay; type: cell-based
Procedure, shortened: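 HepG2 cells on glass coverslips, treated 24 h after plating for 24 h (vehicle 0.1% DMSO). Fixed 15 min in 4% formaldehyde, permeabilized 5 min in 0.2% Triton X-100, blocked 30 min in 5% BSA. Immunostained with anti-tubulin antibody, then imaged by confocal laser scanning.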

Sequence of Programmed cell death protein 1/Programmed cell death 1 ligand 1 (Q15116 whole entry): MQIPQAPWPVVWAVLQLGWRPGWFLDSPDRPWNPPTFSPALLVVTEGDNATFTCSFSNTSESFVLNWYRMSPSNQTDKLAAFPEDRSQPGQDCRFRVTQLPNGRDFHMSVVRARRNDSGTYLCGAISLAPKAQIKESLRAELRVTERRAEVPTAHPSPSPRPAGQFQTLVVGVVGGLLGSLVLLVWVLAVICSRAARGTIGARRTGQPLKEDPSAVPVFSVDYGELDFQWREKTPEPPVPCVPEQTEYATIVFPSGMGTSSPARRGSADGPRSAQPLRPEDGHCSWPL
Sequence of Programmed cell death protein 1/Programmed cell death 1 ligand 1 (Q9NZQ7 whole entry): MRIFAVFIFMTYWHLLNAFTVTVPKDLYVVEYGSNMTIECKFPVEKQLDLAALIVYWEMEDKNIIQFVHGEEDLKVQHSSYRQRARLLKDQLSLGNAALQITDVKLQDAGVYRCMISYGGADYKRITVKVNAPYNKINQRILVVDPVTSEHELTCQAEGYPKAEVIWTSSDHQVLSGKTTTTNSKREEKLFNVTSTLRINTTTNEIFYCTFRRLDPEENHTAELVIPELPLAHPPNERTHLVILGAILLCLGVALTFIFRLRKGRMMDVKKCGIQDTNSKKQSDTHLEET

Row | SMILES | pIC50 (HeLa) | pIC50 (HEK293) | pIC50 (MC-38) | pIC50 [1] | pIC50 (HepG2) | pIC50 (NCM460) | pIC50 (B16-F10) | pIC50 [2] | pIC50 [3] | inhibition (Sus scrofa) | inhibition (Tubulin (Homo sapiens))
1 | COc1ccc(/C=C\c2cc(OC)c(OC)c(OC)c2)cc1OCc1ccc(CN[C@H](C(=O)O)[C@H](C)O)cc1 | < 5.00 | < 4.30 | < 5.00 | < 4.70 | < 5.00 | < 4.30 | < 5.00 | 4.23 |  |  | 
2 | COc1ccc(/C=C\c2cc(OC)c(OC)c(OC)c2)cc1OCc1ccc(CN2CCCCC2C(=O)NCCN)cc1 (configuration not stated) | 5.14 | < 4.30 | < 5.00 | 5.57 | 5.32 | < 4.30 | 5.34 | 4.18 |  |  | 
3 | COc1ccc(/C=C\c2cc(OC)c(OC)c(OC)c2)cc1OCc1ccc(CN2CCCCC2C(=O)NCCNC(=O)OC(C)(C)C)cc1 (configuration not stated) | 5.70 | 4.32 | 5.72 | 4.82 | 5.96 | 4.55 | 5.33 | < 4.00 | 3.70 |  | 
4 | COc1ccc(/C=C\c2cc(OC)c(OC)c(OC)c2)cc1OCc1ccc(CN2C[C@H](O)[C@@H](F)C2)cc1 | 5.04 | 4.54 | < 5.00 | 4.72 | 5.28 | 4.42 | < 5.00 | 4.28 |  |  | 
5 | COc1ccc(/C=C\c2cc(OC)c(OC)c(OC)c2)cc1O [COMBRETASTATIN A4] | 7.22 | 4.96 | 7.10 | 6.21 | 6.23 | 4.92 | 7.30 | < 4.00 | 5.37 |  | 
6 | COc1ccc(/C=C\c2cc(OC)c(OC)c(OC)c2)cc1OCc1ccc(CNCCO)cc1 | 5.36 | < 4.30 | 5.92 | 6.10 | 5.23 | 4.41 | 5.18 | 4.04 |  |  | 
7 | COc1ccc(/C=C\c2cc(OC)c(OC)c(OC)c2)cc1OCc1ccc(CN2CC(C(=O)O)C2)cc1 | 5.19 | < 4.30 | < 5.00 | < 4.70 | < 5.00 | < 4.30 | < 5.00 | 4.38 |  |  | 
8 | COc1ccc(/C=C\c2cc(OC)c(OC)c(OC)c2)cc1OCc1ccc(CN2CC[C@H](O)C2)cc1 | 4.98 | < 4.30 | 5.14 | 5.23 | 5.18 | 4.29 | < 5.00 | 4.05 |  |  | 
9 | CC(=O)O[C@H]1C(=O)[C@@]2(C)[C@H]([C@H](OC(=O)c3ccccc3)[C@]3(O)C[C@H](OC(=O)[C@H](O)[C@@H](NC(=O)c4ccccc4)c4ccccc4)C(C)=C1C3(C)C)[C@]1(OC(C)=O)CO[C@@H]1C[C@@H]2O |  |  |  |  |  |  |  |  |  | inactive | 
10 | COc1ccc(/C=C\c2cc(OC)c(OC)c(OC)c2)cc1OCc1ccc(CN2CC[C@H](C(=O)O)C2)cc1 | < 5.00 | < 4.30 | < 5.00 | 4.92 | 5.19 | < 4.30 | 5.15 | 4.41 |  |  | 
11 | COc1ccc(/C=C\c2cc(OC)c(OC)c(OC)c2)cc1OCc1ccc(CN2CCCCC2C(=O)O)cc1 (configuration not stated) | 4.85 | < 4.30 | 5.27 | 4.99 | 5.51 | < 4.30 | < 5.00 | < 4.00 |  |  | 
12 | COc1ccc(/C=C\c2cc(OC)c(OC)c(OC)c2)cc1OCc1ccc(CN2CC[C@@H](O)C2)cc1 | < 5.00 | < 4.30 | 5.16 | 5.05 | 5.21 | 4.28 | < 5.00 | < 4.00 |  |  | 
13 | COc1ccc(/C=C\c2cc(OC)c(OC)c(OC)c2)cc1OCc1ccc(CN2CC[C@@H](C(=O)O)C2)cc1 | 4.89 | 4.57 | 5.20 | < 4.70 | 5.64 | < 4.30 | < 5.00 | < 4.00 | < 3.70 |  | 
14 | COc1ccc(/C=C\c2cc(OC)c(OC)c(OC)c2)cc1OCc1ccc(CNCCN(C)C)cc1 | 5.03 | 4.41 | 5.85 | 5.80 | 5.36 | 4.46 | < 5.00 | < 4.00 |  |  | 
15 | COc1ccc(/C=C\c2cc(OC)c(OC)c(OC)c2)cc1OCc1ccc(CN2CCCC[C@H]2C(=O)O)cc1 | < 5.00 | < 4.30 | < 5.00 | < 4.70 | < 5.00 | < 4.30 | < 5.00 | < 4.00 | < 3.70 |  | 
16 | COc1ccc(/C=C\c2cc(OC)c(OC)c(OC)c2)cc1OCc1ccc(C=O)cc1 |  |  |  |  |  |  |  |  |  |  | Active
17 | COc1ccc(/C=C\c2cc(OC)c(OC)c(OC)c2)cc1OCc1ccc(CNC(C)(C)C(=O)O)cc1 | < 5.00 | < 4.30 | < 5.00 | < 4.70 | 5.19 | < 4.30 | < 5.00 | < 4.00 |  |  | 
18 | COc1ccc(/C=C\c2cc(OC)c(OC)c(OC)c2)cc1OCc1ccc(CN2CCCC[C@@H]2C(=O)O)cc1 | < 5.00 | 4.38 | < 5.00 | < 4.70 | < 5.00 | < 4.30 | < 5.00 | < 4.00 |  |  | 
19 | COc1ccc(/C=C\c2cc(OC)c(OC)c(OC)c2)cc1OCc1ccc(CN2C[C@H](O)C[C@@H]2C(=O)O)cc1 | < 5.00 | < 4.30 | < 5.00 | < 4.70 | < 5.00 | < 4.30 | < 5.00 | < 4.00 |  |  | 
20 | COc1ccc(/C=C\c2cc(OC)c(OC)c(OC)c2)cc1OCc1ccc(CO)cc1 | 5.12 | 4.43 | 5.24 | 4.92 | 5.62 | < 4.30 | 5.18 | < 4.00 |  |  | 
21 | COc1ccc(/C=C\c2cc(OC)c(OC)c(OC)c2)cc1OCc1ccc(CNCCNC(C)=O)cc1 | 5.19 | < 4.30 | 5.74 | 5.96 | 5.21 | 4.27 | 5.60 | 4.35 | 4.22 |  | 
22 | COc1ccc(/C=C\c2cc(OC)c(OC)c(OC)c2)cc1OCc1ccc(CN[C@H](C(=O)O)[C@@H](C)O)cc1 | < 5.00 | < 4.30 | < 5.00 | < 4.70 | < 5.00 | < 4.30 | 5.27 | 4.29 |  |  | 
